APP 5'UTR act: APP 5'UTR luciferase reporter activation; activation, % at 2 µM; 190,000 compounds, 1% hits; AID 1276; SH-SY5Y APP 5'UTR luciferase reporter, luminescence; zero percent = DMSO vehicle wells;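 active = activation above a set limit, based on mean plus 3 SD of controls, cut at about 140% in these data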
STAT1 act: activators of IFN-gamma induced STAT1 signaling; NIH 3T3 STAT1-luciferase reporter, luminescence; 100% = IFN-gamma alone, no compound; activation (% of control), % at 5.5 µM; 200,000 compounds, 2.6% hits; AID 932;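 active = activation above the screen-wide mean activation plus 3 SD, cut at about 130% in these data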
NF-kB neuron act: raises NF-kB expression in human neuronal cells. NF-kB reporter expression; hits give high values. AID 1239. fold change at 12.5 µM. 190,000 compounds, 1.6% hits; in the data active = fold change above about 3.3
STAT3 blocker: inhibitors of IL-6 induced STAT3 signaling; U3A cells, IL-6 STAT3-luciferase reporter, luminescence; host cell line lacks STAT1; inhibition, % at 5.5 µM; 190,000 compounds, 0.89% hits; AID 862;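 active = inhibition above the mean inhibition across all screened compounds plus 3 SD, cut at about 44% in these data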
STAT1 inh: reduces IFN-gamma driven STAT1 reporter signal; NIH 3T3 STAT1-luciferase reporter, luminescence; inhibition, % at 5.5 µM; 200,000 compounds, 0.35% hits;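 active = inhibition above a set limit, the mean inhibition across all tested compounds plus 3 SD, cut at about 34% in these data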
STAT3 activator: STAT3 signaling activation | U3A cells, IL-6 STAT3-luciferase reporter, luminescence; 100% = signal with IL-6 EC80 alone | activation (% of control), % at 5.6 µM | 190,000 compounds, 0.91% hits | AID 871;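 active = activation above the screen-wide mean of compound activation plus 3 SD, cut at about 130% in these data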
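Test system: STAT3-luciferase reporter U3A cells; Detection: reporter luminescence signal; Times: 1 h compound pre-exposure, 6 h IL-6 stimulation, 37 °C; Benchmarks: IL-6-only high control; Also added: IL-6 stimulus at 33 ng/mL final.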
STAT1 activ conf: STAT1 activation, confirmation assay; shares compounds with STAT1 act; NIH 3T3 STAT1-luciferase reporter, IFN-gamma potentiation, luminescence; 100% = IFN-gamma EC80 alone, no compound; activation (% of control), % at 5.7 µM; 1,200 compounds, 97% hits; AID 1262;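 active = activation above a set limit carried over from the earlier primary STAT1 screen, cut at about 140% in these data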
NFkB act STAT1ct: counter-screen for STAT1 activators: NF-kappaB activation. shares compounds with STAT1 act. AID 1306. activation (% of control), % at 5.7 µM. 1,200 compounds, 43% hits. HEK293T NF-kB luciferase reporter, TNF-alpha stimulated, luminescence; 100% = TNF-alpha with vehicle only;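 active = activation above the mean of solvent-only control wells plus 3 SD, set per campaign, cut at about 130% in these data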;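 note: TNF-alpha given at a submaximal dose yielding about 80% of full reporter signal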
STAT3 act 2: activates human STAT3, counter-screen to STAT1 activators; 1,200 compounds, 46% hits; U3A cells STAT3-luciferase reporter, IL-6, luminescence; cells lack STAT1; 100 = IL-6 alone, no compound effect; shares compounds with STAT1 act; activation (% of control), % at 5.7 µM;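 active = activation above the solvent-only control well mean plus 3 SD, set per plate batch, cut at about 110% in these data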;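 note: higher means more STAT3 reporter activation so hits are non-selective activators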
Large screens that a line does not name were inactive (follow-up assays come after a bar, where shown). A selection: hits, their analogues and other compounds. The true share with any hit is near 5.1%.

Cc1cccc(/C=N\NC(=O)c2ccc(Cl)cc2)c1O	STAT1 act 155, NF-kB neuron act 4.3 | STAT1 activ conf 161 | NFkB act STAT1ct inactive | STAT3 act 2 inactive
Cc1ccc(OCc2ccc(Br)cc2)c([N+](=O)[O-])n1	APP 5'UTR act 156, STAT1 act 154, NF-kB neuron act 3.8 | STAT1 activ conf 175 | NFkB act STAT1ct 141 | STAT3 act 2 118
CCN1C/C(=C/c2ccc(OC)c(O)c2)C(=O)/C(=C/c2ccc(OC)c(O)c2)C1	STAT1 act 335 | STAT1 activ conf inactive | NFkB act STAT1ct 138 | STAT3 act 2 inactive
CCOc1ccc(/C=N/NC(=O)Nc2ccccc2)cc1	STAT1 act 161.4 | STAT1 activ conf 207.7 | NFkB act STAT1ct 140.3 | STAT3 act 2 121.2
COC(=O)c1ccc(OC(=O)c2ccccn2)cc1	none
Cc1ccc(/C=N/Nc2nc3ccccc3s2)o1	APP 5'UTR act 167, STAT1 act 154, NF-kB neuron act 6.4 | STAT1 activ conf 264 | NFkB act STAT1ct inactive | STAT3 act 2 129
Cc1ccc(C)c(NC(=S)Nc2cccc3cnccc23)c1	none
CCOC(=O)c1cnc(Nc2nc3ccccc3o2)nc1CSc1ncccn1	none (no result: NF-kB neuron act)
Cc1c(-c2ccccc2)n[nH]c1C(=O)NN	none
COc1ccc(/C=N/NC(=O)COc2ccc(Cl)cc2Cl)cc1Cn1nc(C)cc1C	none
CCc1ccc(NC(=O)c2ccc3ncsc3c2)cc1	APP 5'UTR act 152, STAT1 act 162, NF-kB neuron act 6.4 | STAT1 activ conf 203 | NFkB act STAT1ct 138 | STAT3 act 2 inactive
CCOc1cc(N2CCOCC2)c(OCC)cc1NC(=O)COC(=O)c1cccc2ccccc12	none
COc1ccc(-c2cc(C(=O)Nc3ccccc3)on2)cc1	STAT1 act 179 | STAT1 activ conf 156 | NFkB act STAT1ct inactive | STAT3 act 2 inactive
Cc1ccc(C(=O)Nc2nc3ccccc3s2)s1	APP 5'UTR act 157, STAT1 act 157, NF-kB neuron act 4.2 | STAT1 activ conf 264 | NFkB act STAT1ct inactive | STAT3 act 2 inactive
CC1=CC(c2ccccc2)=Nc2ccc(C)cc2N1	APP 5'UTR act 182, STAT1 act 165, NF-kB neuron act 5.4 | STAT1 activ conf 202 | NFkB act STAT1ct inactive | STAT3 act 2 131
CN(C)c1ccc(N/C(N)=N/c2nc(C(F)(F)F)cc(C(F)(F)F)n2)cc1	none
O=C(NCCSc1ccccc1)c1cncc(Br)c1	none
Cc1ccc(NC2=C/C(=N/S(=O)(=O)c3cccs3)c3ccccc3C2=O)cc1C	none
Clc1cccc(-c2cc3nc4c(c(NCc5ccco5)n3n2)CCCC4)c1	STAT1 act 154 | STAT1 activ conf 242 | NFkB act STAT1ct 145 | STAT3 act 2 113
O=c1c(Br)c(Br)cnn1-c1ccccc1	STAT1 act 177.1 | STAT1 activ conf inactive | NFkB act STAT1ct inactive | STAT3 act 2 inactive
CCc1ccc(NC(=O)c2cnn(-c3ccccc3)c2C)cc1	APP 5'UTR act 155, STAT1 act 185, NF-kB neuron act 5.9 | STAT1 activ conf 252 | NFkB act STAT1ct inactive | STAT3 act 2 inactive
CCCCNC(=O)Nc1nc2ccccc2s1	APP 5'UTR act 148, STAT1 act 152 | STAT1 activ conf 186 | NFkB act STAT1ct inactive | STAT3 act 2 116
CCOC(=O)c1sc2nc3c(cc2c1N)COC(C)(CC)C3 (stereo unspecified)	APP 5'UTR act 175, STAT1 act 201, NF-kB neuron act 7.3 | STAT1 activ conf 287 | NFkB act STAT1ct 146 | STAT3 act 2 inactive
O=S(=O)(c1ccccc1Br)N1CCC(O)(c2cccnc2)CC1	none
Cc1ccc(CNc2ccc3c(c2)ncn3C(C)(C)C)cc1	APP 5'UTR act 164.6, STAT1 act 167.1 | STAT1 activ conf 198.4 | NFkB act STAT1ct 134.8 | STAT3 act 2 128.2
Cc1cc(-c2ccccc2)nc(=O)[nH]1	none
O=S(=O)(Nc1ncccn1)c1ccc(NC(=S)NCc2cccnc2)cc1	none
Cc1ccc(C(=O)Nc2cccc(-c3cnc4ccccc4n3)c2)cc1	none
CCOC(=O)/C(C#N)=C/c1c[nH]c2ccccc12	none
C/C=C/C=N/NC(=O)CN(c1ccc(Br)cc1)S(=O)(=O)c1ccccc1	none
CC(NC(=O)COC(=O)c1ccc(N(C)C)cc1)c1ccccc1 (stereo unspecified)	none
Fc1ccc(/C=N/NC2=Nc3cccc4cccc2c34)cc1	APP 5'UTR act 167, STAT1 act 167 | STAT1 activ conf 201 | NFkB act STAT1ct 137 | STAT3 act 2 153
O=c1oc(Nc2cccc(Cl)c2)nc2ccccc12	STAT1 act 157 | STAT1 activ conf 177 | NFkB act STAT1ct inactive | STAT3 act 2 157
CCOC(=O)CSc1nc(-c2ccncc2)ccc1C#N	APP 5'UTR act 185, STAT1 act 159, NF-kB neuron act 8.9 | STAT1 activ conf 190 | NFkB act STAT1ct inactive | STAT3 act 2 inactive
COc1ccccc1NC(=S)N/N=C/c1ccc(O)cc1	STAT1 act 159, NF-kB neuron act 4 | STAT1 activ conf 209 | NFkB act STAT1ct inactive | STAT3 act 2 inactive
Cc1ccc([N+](=O)[O-])cc1NC(=O)c1ccc2c(c1)OCO2	none
Cc1ccc(C(=O)c2cc([N+](=O)[O-])ccc2N2CCOCC2)cc1	none
CC(C)COc1ccc(C(=O)Nc2ccc([N+](=O)[O-])cc2)cc1	none
COc1ccc(C)c2sc(NNC(=O)COc3ccccc3)nc12	none
Cc1ccc(C(=O)COC(=O)c2ccc(O)cc2)cc1	APP 5'UTR act 149, STAT1 act 153, NF-kB neuron act 6.2 | STAT1 activ conf 170 | NFkB act STAT1ct inactive | STAT3 act 2 122
CS(=O)(=O)N1CCc2cc(-c3csc(NC(=O)C(c4ccccc4)c4ccccc4)n3)ccc21	none
O=S(=O)(/C=C/c1ccccc1)N1CCN(Cc2ccccc2)CC1	none
